Source: PubChem
PDI inh – inhibitors of human PDI, primary screen, biochemical, turbidity, single point, plate reader. PDI insulin aggregation turbidity, A650, 90 min. Protein disulfide-isomerase (Homo sapiens), P07237. AID 588391, 2011. 350,000 compounds, 0.052% hits. inhibition, % at 10 µM;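 active = mean inhibition across replicates of 30% or more, whatever share of single replicates reach that level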
Target sequence (P07237 whole entry, looked up): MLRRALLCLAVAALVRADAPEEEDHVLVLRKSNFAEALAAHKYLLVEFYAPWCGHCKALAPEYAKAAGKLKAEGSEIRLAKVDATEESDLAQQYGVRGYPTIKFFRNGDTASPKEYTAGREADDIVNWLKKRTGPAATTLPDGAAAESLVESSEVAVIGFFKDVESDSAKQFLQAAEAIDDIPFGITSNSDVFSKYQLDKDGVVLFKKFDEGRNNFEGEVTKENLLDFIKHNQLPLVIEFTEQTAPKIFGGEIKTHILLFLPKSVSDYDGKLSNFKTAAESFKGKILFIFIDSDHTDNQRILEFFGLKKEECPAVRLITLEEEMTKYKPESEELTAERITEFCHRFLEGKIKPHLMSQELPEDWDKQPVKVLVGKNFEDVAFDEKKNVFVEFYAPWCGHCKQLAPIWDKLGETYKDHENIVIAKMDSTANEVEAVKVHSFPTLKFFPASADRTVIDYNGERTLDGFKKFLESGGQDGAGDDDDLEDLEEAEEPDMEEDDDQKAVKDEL
ERp5 inh – inhibitors of ERp5-driven insulin aggregation, primary screen, biochemical, turbidity, absorbance 650 nm, single point; Protein disulfide-isomerase A6 (Homo sapiens), Q15084; 90 min; inhibition, % at 9.99 µM; 350,000 compounds, 0.05% hits;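 active = mean replicate inhibition above about 25%, with every replicate also reaching it, limit read from the data, passing the limit was not always enough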
TbMetRS inhib – T. brucei MetRS inhibitors, primary screen, biochemical, luminescence | purified T. brucei MetRS, ATP depletion, Kinase-Glo luminescence | methionyl-tRNA synthetase (Trypanosoma brucei brucei) | 360,000 compounds, 0.4% hits | inhibition, % at 11.9 µM;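 active = inhibition above a per-plate cutoff of the control wells' mean inhibition plus 3 SD, cut at about 5.5% in these data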
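Dosing: 11.9 µM single point; system: parasite MetRS enzyme; technique: luminescence of leftover ATP; times: 15 min enzyme-compound preincubation, 2 h reaction, 10 min detection, 25 °C; replicates: each compound tested once; read-out basis: percent inhibition relative to median high and low control wells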
TbMetRS confirm – T. brucei MetRS inhibitors, confirmation, biochemical, luminescence; shares compounds with TbMetRS inhib; T. brucei MetRS enzyme, luminescence (ATP depletion); inhibition, % at 11.9 µM; 1,400 compounds, 93% hits; in the data active = inhibition above about 7%
Jurkat tox – Jurkat T cell cytotoxicity, cytotoxicity control for T. brucei MetRS inhibitor project, luminescence, high throughput | AID 624413, 2012 | inhibition, % at 8.3 µM | 1,400 compounds, 12% hits | Jurkat cells viability, ATP luminescence | shares compounds with TbMetRS inhib; in the data active = inhibition above about 15%
TbMetRS FP orth – T. brucei MetRS inhibitors, orthogonal assay for T. brucei MetRS inhibitor project, biochemical, fluorescence polarization; shares compounds with TbMetRS inhib; purified T. brucei MetRS; inhibition, % at 11.9 µM; 1,400 compounds, 44% hits; AID 651607, 2012; in the data active = inhibition above about 17%
Hits are given with their value; n = inactive; x = not tested or not shown. Most compounds without a hit are left out; they make up all but 0.4% or so of the library.

SMILES	PDI inh	ERp5 inh	TbMetRS inhib	TbMetRS confirm	Jurkat tox	TbMetRS FP orth
O=c1[nH]c2cc3ccccc3cc2nc1-c1nnnn1C1CCCC1	x	n	52	61	69	40
O=C(Nc1cccc(F)c1)N1CCCCN2[C@H](CO)[C@@H](c3ccc(-c4ccccc4F)cc3)[C@H]2C1	x	n	x	x	x	x
COc1ccccc1NS(=O)(=O)c1cccc(NC(=O)NCCCl)c1	n	n	n	x	x	x
COc1ccc(NC(=O)CN(C)C(=O)c2oc3c(ccc4ccccc43)c2C)cc1	n	n	6.4	23	n	n
C[C@@H]1CN([C@H](C)CO)S(=O)(=O)c2ccc(-c3ccc(F)cc3)cc2O[C@@H]1CN(C)C	x	n	x	x	x	x
COc1ccc(S(=O)(=O)Nc2ccc3c(c2)C(=O)N([C@H](C)CO)C[C@@H](C)[C@H](CN(C)S(=O)(=O)c2cccs2)OCCCC[C@@H](C)O3)cc1	x	n	x	x	x	x
O=C(NCc1nc2ccccc2[nH]1)C1=C[C@@H](c2ccccc2)C[C@@H](OCc2ccc(CO)cc2)O1	n	n	77	104	n	84
Cc1ccc2nc(/C(C#N)=C/c3cn[nH]c3-c3ccc(F)cc3)[nH]c2c1	n	x	24	51	57	47
CCc1cc(Cn2nc(-c3ccccc3)cc2C(=O)NCc2cccc(C(F)(F)F)c2)on1	n	n	n	x	x	x
CCN(CC)S(=O)(=O)c1ccc(OC)c(NC(=O)c2ccc([N+](=O)[O-])cc2)c1	n	n	n	x	x	x
CC1CCCCC1NC(=O)c1ccc(-n2cncn2)c([N+](=O)[O-])c1 (configuration not stated)	n	n	36.7	73.2	n	41.2
C/C=C/c1ccc([C@H]2[C@@H](CO)N(C(C)=O)C23CN(C(=O)c2ccccc2)C3)cc1	x	n	x	x	x	x
Cc1ccc(NC(=O)CN(C)C(=O)c2ccc(Cl)c([N+](=O)[O-])c2)cc1	n	n	35.5	57.6	n	36.9
COc1cccc(NC(=O)N(C)C[C@H]2Oc3cc(-c4ccccc4F)ccc3S(=O)(=O)N([C@@H](C)CO)C[C@H]2C)c1	x	n	x	x	x	x
Cc1ccc2nc(SCC(=O)NCc3cccs3)[nH]c2c1	n	n	n	x	x	x
CCCC(=O)N1CC2(C1)CN(C(=O)C1CC1)[C@@H](CO)c1[nH]c3cc(OC)ccc3c12	x	n	x	x	x	x
O=C(NCCC1=CCCCC1)c1ccc(-n2cncn2)c([N+](=O)[O-])c1	n	n	14.7	32.5	n	19.8
CN(CC(=O)Nc1ccc(Cl)cc1)C(=O)CN1C(=O)C2CCCCC2C1=O (configuration not stated)	n	n	n	x	x	x
COc1ccc(NC(=O)Nc2ccc3c(c2)[C@@H]2C[C@H](CC(=O)N4CCCCC4)O[C@@H](CO)[C@@H]2O3)cc1	x	n	x	x	x	x
COc1cc2c(c(OC3OC(CO)C(O)C(O)C3O)c1)C(=O)CC(c1ccc(O)cc1)O2 (configuration not stated)	x	n	x	x	x	x
CN(CC(=O)Nc1ccc(Cl)cc1)C(=O)CCC1CCCC1	n	n	6.7	52.4	n	20.0
Cc1ccc(CN2CCN(CC(=O)N/N=C/c3c[nH]c4ccccc34)CC2)cc1	n	x	n	x	x	x
CCC(=O)N1CC[C@@H]2[C@H]1c1cc(C#Cc3ccccc3)ccc1N[C@@H]2CO	x	n	x	x	x	x
CO[C@H]1CN(C)C(=O)c2ccc(NC(C)=O)cc2OC[C@H](C)N(Cc2ccccn2)C[C@H]1C	x	n	x	x	x	x
COc1cc2nc(Nc3cccc(F)c3)nc(N)c2cc1OC	n	n	9.1	29.4	n	25.0
SMILES	PDI inh	ERp5 inh	TbMetRS inhib	TbMetRS confirm	Jurkat tox	TbMetRS FP orth
COc1ccc(C(=O)NCCC2=CCCCC2)cc1[N+](=O)[O-]	n	n	n	x	x	x
Cc1cccc(N2CCN(C(=O)c3ccc(-n4cncn4)c([N+](=O)[O-])c3)CC2)c1C	n	n	n	x	x	x
CCNC(=O)[C@H]1[C@H](CO)[C@H]2Cn3c(ccc(-c4ccc(OC)cc4)c3=O)[C@@H]1N2CC1CC1	x	n	x	x	x	x
O=c1[nH]c2cc3ccccc3cc2nc1-c1nnnn1Cc1ccccc1	x	n	22	38	n	18
O=C(CN1CCN(S(=O)(=O)N2CCOCC2)CC1)Nc1ccc(Cl)c(Cl)c1	n	n	12	33	n	n
C[C@H](CO)N1C[C@H](C)[C@@H](CN(C)C(=O)Nc2ccc(F)cc2)Oc2ccc(NS(=O)(=O)c3cccs3)cc2CC1=O	x	n	x	x	x	x
CC1CCCCC1NC(=O)c1ccc(-n2cncn2)cc1 (configuration not stated)	n	x	n	x	x	x
C[C@@H]1CN([C@H](C)CO)C(=O)Cc2cc(NC(=O)Nc3cccc4ccccc34)ccc2O[C@H]1CN(C)C(=O)Nc1cccc2ccccc12	x	n	x	x	x	x
Cc1ccccc1NC(=O)CCC(=O)N/N=C/c1c[nH]c2ccccc12	n	n	n	x	x	x
COCCOC(=O)N1C(=O)[C@@]2(c3cc(C#Cc4ccc(OC)cc4)ccc31)[C@H](c1ccc(OCCO)cc1)N1[C@H](c3ccccc3)[C@H](c3ccccc3)OC(=O)[C@H]1[C@@H]2C(=O)N1CCN(c2ncccn2)CC1	x	n	x	x	x	x
CCCNC(=O)N1[C@@H](CO)[C@@H]2c3ccccc3N(C(=O)Nc3ccccc3)C[C@@H]21	x	n	x	x	x	x
COc1ccc(OC(=O)N(C)C[C@H]2OCc3ccccc3-c3ccccc3C(=O)N([C@H](C)CO)C[C@H]2C)cc1	x	n	x	x	x	x
N#C/C(=N\Nc1cc(Cl)cc(Cl)c1)c1nnc2n1CCCCC2	n	n	24	40	n	26
O=S(=O)(Nc1cc(S(=O)(=O)N2CCOCC2)ccc1NCC1CCCO1)c1ccc(F)cc1 (configuration not stated)	n	n	n	x	x	x
Cc1cc(Br)ccc1NC(=O)CN(C)C(=O)CCSc1ccc(F)cc1	n	n	n	x	x	x
O=C(NCc1nc2ccccc2[nH]1)C1=C[C@@H](c2ccc3c(c2)OCO3)C[C@@H](OCc2ccc(CO)cc2)O1	x	n	x	x	x	x
C[C@@H]1CCCCO[C@H](CN(C)Cc2ccc(Cl)c(Cl)c2)[C@H](C)CN([C@@H](C)CO)C(=O)c2cc(NS(=O)(=O)c3ccc(F)cc3)ccc2O1	x	n	x	x	x	x
COc1ccc(C(C#N)=Cc2cc(OC)c(OC)c(OC)c2)cc1	x	n	x	x	x	x
CC(=O)Nc1ccc(S(=O)(=O)NNC(=O)COc2ccc(Cl)cc2Cl)cc1	n	n	n	x	x	x
O=C(CSc1nnc2c(n1)[nH]c1ccccc12)Nc1ccc2c(c1)OCO2	n	x	76	83	n	71
O=C(NCc1ccccc1)C1=C[C@@H](c2ccccc2)C[C@@H](OCc2ccc(CO)cc2)O1	n	n	n	x	x	x
CS(=O)(=O)c1ccc(C(=O)Nc2cc(S(C)(=O)=O)ccc2Cl)cc1	n	n	n	x	x	x
